Published values from different studies.
Protocols differ between the studies behind these lines.
Technique: competition with immobilised ligand
JAK3 JH1: Tyrosine-protein kinase JAK3, JH1 (JAK3, Homo sapiens, UniProt P52333)
JAK3: Tyrosine-protein kinase JAK3 (JAK3, Homo sapiens, UniProt P52333)

COc1cnc(Nc2cccc(S(N)(=O)=O)c2)nc1N1CCN(c2ccccc2)C(=O)C1 — remaining binding (JAK3 JH1; binding; 1 µM): 16%
CS(=O)(=O)NCC[C@H](NC(=O)c1cncc2c1cnn2-c1ccc(F)cc1)c1ccnc(S(C)(=O)=O)c1 — remaining binding (JAK3 JH1; cell-free assay; 1 µM): 100%
O=C(Nc1c[nH]nc1C(=O)NC1CCNCC1)c1cc(F)cc(F)c1 — remaining binding (JAK3 JH1; binding; 1 µM): 100%
CN(CCCC(F)(F)F)c1nccc(-c2cnn3ncccc23)n1 — remaining binding (JAK3 JH1; cell-free assay; 1 µM): 71%
C=CC(=O)N1CCC(C(=O)NCC(=O)N2CCN(c3nc(-c4cnc(N)nc4C(F)F)nc(N4CCOCC4)n3)CC2)CC1 — remaining binding (JAK3 JH1; binding; 1 µM): 88%
C[C@@H]1CN(c2ccc3ncc(-c4ccc5[nH]nc(C6CC6)c5c4)n3n2)C[C@H](C)O1 — remaining binding (JAK3; binding; 50 nM): 76%
O=C(NCCCN1CCOCC1)c1ccc(Nc2ncc(Cl)c(-c3ccc(Cl)s3)n2)cc1 — remaining binding (JAK3 JH1; binding; 1 µM): 0.8%
FC(F)(F)Oc1cccc(-c2cnc3ccc(-c4ccncc4)nn23)c1 — remaining binding (JAK3 JH1; cell-free assay; 5 µM): 23%
CN(C)c1nccc(-c2cnc3ncccn23)n1 — remaining binding (JAK3 JH1; cell-free assay; 1 µM): 93%
Nc1ncc2c(n1)-c1c([nH]c3ccc(C#CC4CC4)cc13)CCCC2 — remaining binding (JAK3 JH1; binding; 1 µM): 80%
O=S(=O)(NC1CCC(c2cc(F)ccc2F)(S(=O)(=O)c2ccc(Cl)cc2)CC1)C(F)(F)F (stereo not shown) — remaining binding (JAK3 JH1; cell-free assay; 1 µM): 100%
O=C(NCCCN1CCOCC1)c1ccc(Nc2nccc(-c3cc4ccccc4s3)n2)cc1 — remaining binding (JAK3 JH1; binding; 1 µM): 6.4%
COC(=O)Nc1nc2ccc(C(=O)c3ccccc3)cc2[nH]1 — remaining binding (JAK3; cell-free assay; 10 µM): 29%
COc1ncc2cc3ccccc3nc2c1C#N — remaining binding (JAK3 JH1; cell-free assay; 5 µM): 63%
CC1=C(C#N)C(c2ccc3c(c2)c(NC(=O)c2ccccc2C)nn3C)C(C#N)=C(C)N1 — remaining binding (JAK3 JH1; cell-free assay; 1 µM): 83%
Cc1cnc(Nc2ccc(C(=O)N3CCC(N4CCCC4)CC3)cc2)nc1-c1cc2ccccc2s1 — remaining binding (JAK3 JH1; binding; 1 µM): 0%
CNC(=O)c1ccc(Nc2ncc(C(F)(F)F)c(NCc3nccnc3N(C)S(C)(=O)=O)n2)cc1 — remaining binding (JAK3; binding; 1 µM): 8.2%
CCN1CCN(Cc2ccc(C(=O)Nc3ccc(C)c(Oc4ccc5c(c4)CC(=O)N5)c3)cc2C(F)(F)F)CC1 — remaining binding (JAK3 JH1; binding; 1 µM): 97%
CC(=O)N1CCC(c2ccc(C(=O)NC(=N)N)cc2C(F)(F)F)CC1 — remaining binding (JAK3 JH1; cell-free assay; 1 µM): 100%
CC1CCCN1c1nccc(-c2cnn3ncccc23)n1 (stereo not shown) — remaining binding (JAK3 JH1; cell-free assay; 1 µM): 97%
Nc1c(C(=O)NCc2ccc(C(=O)NCCCC3CCCCC3)cc2)cnn1-c1ccccc1 — remaining binding (JAK3 JH1; cell-free assay; 0.1 µM): 100%
Cc1cnn2ncc(-c3ccnc(N(C)C)n3)c2c1 — remaining binding (JAK3 JH1; cell-free assay; 1 µM): 91%
